Compound activity (PubChem)
Rows were chosen to be rich in hits. Some 2.4% of all compounds tested hit in one or more screens of this group.
STAT3 blocker – inhibitors of IL-6 induced STAT3 signaling; 190,000 tested, 0.89% active; U3A cells, IL-6 STAT3-luciferase reporter, luminescence; host cell line lacks STAT1; inhibition, % at 5.5 µM;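 active = inhibition above the mean inhibition across all screened compounds plus 3 SD, cut at about 44% in these data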
bCat nuc transl – alters nuclear translocation of beta-catenin in HeLa cells; 190,000 tested, 0.3% active; immunofluorescence imaging; nuclear translocation activity, % at 5 µM;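 active = nuclear translocation activity above 50% at 5 µM, with a well cell count of 50 or more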;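 also: per-cell ratio of nuclear to cytoplasmic median beta-catenin stain intensity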
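Technique: fluorescence imaging of beta-catenin antibody stain plus DAPI / Material: human HeLa cell line / Incubation: compound treatment 24 h, 37°C, 5% CO2 / Read-out basis: % activation of per-cell nuclear versus cytoplasmic median beta-catenin signal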
STAT3 act – activators of IL-6 induced STAT3 signaling. U3A cells, IL-6 STAT3-luciferase reporter, luminescence; 100% = signal with IL-6 EC80 alone. 190,000 tested, 0.91% active. AID 871. activation (% of control), % at 5.6 µM;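 active = activation above the screen-wide mean of compound activation plus 3 SD, cut at about 130% in these data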
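Test system: human U3A cells carrying STAT3-luciferase construct; control set: IL-6-only wells as 100% reference; timing: compound pre-incubation 1 h before IL-6, then 6 h stimulation at 37 °C; also added: IL-6 stimulus at 33 ng/mL final; evaluation: % activation versus median of IL-6-stimulated wells; detection: reporter luminescence signal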
STAT1 blocker – STAT1 signaling inhibition. NIH 3T3 STAT1-luciferase reporter, IFN-gamma, luminescence. inhibition, % at 5.5 µM. 200,000 tested, 0.35% active;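 active = inhibition above a set limit, the mean inhibition across all tested compounds plus 3 SD, cut at about 34% in these data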
MT stabilizer – microtubule stabilizers in HeLa cells | 200,000 tested, 0.83% active | HeLa tubulin immunostaining HCS, 24 h; share of cells brighter than vehicle mean+2SD | AID 2205 | % tubulin-high responders, % at 10 µM;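 active = plate Z-score above 3 for both tubulin-high and condensed-nucleus cell shares, with cell loss under 80%, at 10 µM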;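 also: anti alpha tubulin signal scored within the nucleus-defined area of each cell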
Large screens that a line does not name were inactive.

O=C(N/N=C/c1cccs1)c1cc(C2CC2)nc2ccccc12	bCat nuc transl 61, MT stabilizer 17
Cc1ccc(-c2cc(C(=O)N/N=C/c3c[nH]c4ccccc34)[nH]n2)cc1	MT stabilizer 17
Cc1nc(C(=O)N2CCc3c([nH]c4ccccc34)C2c2ccccn2)cs1 (stereo unspecified)	none
CCOC(=O)c1ccc2nc(Nc3nc4ccc(F)cc4s3)sc2c1	STAT3 blocker 73, STAT1 blocker 43
Cc1cccc(Nc2nc(-c3ccncc3)cs2)c1	none
Cc1ccc(S(=O)(=O)N(C)c2ccc(N)cc2)cc1	none
CSc1cccc(NC(=S)N2CCCN(Cc3ccccc3F)C2)c1	none
CCN(CC)c1ccc(/C=N/NC(=O)c2cnccn2)cc1	MT stabilizer 23
COc1ccc(N(C(=O)c2ccco2)S(=O)(=O)c2cc(Cl)c(Cl)cc2Cl)cc1	MT stabilizer 33 (no result: bCat nuc transl)
COc1ccc(-c2nc3c([nH]2)c(=O)n(C)c(=O)n3C)c(OC)c1	STAT3 act 134
CCn1ncc(/C=N\NC(=O)c2cc(-c3ccc(C)cc3C)nc3ccccc23)c1C	MT stabilizer 44
COc1ccc(CCn2c(N)c(C(=O)NCc3ccco3)c3nc4ccccc4nc32)cc1	MT stabilizer 15
COc1ccc(-n2c(-c3ccc(Br)cc3)c[n+]3c2CCc2ccccc2-3)cc1	STAT3 blocker 72
COC(=O)c1sccc1NC(=O)c1csc(C)c1	STAT3 act 136
COc1cccc2c(SCC(=O)N/N=C/c3ccc(O)cc3O)cc(C)nc12	none
COc1ccccc1/C=N/NC(=O)CSc1cc(C)nc2ccccc12	MT stabilizer 27
O=C(CSc1nc2ccccc2c(=O)n1CCCO)NCc1ccccc1	none
CN(C)c1ccc(/C=N\NC(=O)c2ccc(Cn3cc(Cl)cn3)cc2)cc1	MT stabilizer 29
CCOc1ccc(C2C(C(=O)/C=C/c3ccco3)=C(O)C(=O)N2CCN2CCOCC2)cc1OC (stereo unspecified)	none
COC(=O)c1sccc1NC(=S)N1CCCCC1	none
COc1ccc2oc(-c3ccccc3[N+](=O)[O-])cc(=O)c2c1	MT stabilizer 16
Cc1cc(=O)oc2cc(OCC(=O)N3c4ccccc4CC3C)ccc12 (stereo unspecified)	MT stabilizer 51
CCOc1c(Cl)cc(CNCC(C)C)cc1Cl	none (no result: bCat nuc transl)
CCOc1cc(NC(=S)NCCOC)c(OCC)cc1NC(=O)c1ccco1	none
C=CCn1c(SCC(=O)Nc2ccccc2OC)nnc1-c1ccccn1	MT stabilizer 24
O=C(N/N=C/c1cccs1)c1cc(-c2cccc3ccccc23)n[nH]1	bCat nuc transl 120
COc1ccc(/C=N/NC(=O)c2csc(-n3nc(C)cc3C(F)(F)F)n2)cc1	bCat nuc transl 108, MT stabilizer 30
CCN(CC)c1ccc(/C=N/NC(=O)c2ccco2)cc1	MT stabilizer 20 (no result: bCat nuc transl)
FC(F)(F)c1cc(-c2ccco2)nc(NCc2cccnc2)n1	bCat nuc transl 61
O=C1CC(c2ccccc2)CC2=C1C=Nc1ccccc1N2 (stereo unspecified)	MT stabilizer 21
Cn1c(SCC(=O)N/N=C/c2ccc([N+](=O)[O-])s2)nnc1-c1ccc(Cl)cc1	none
Cc1ccc(C2=NNC(c3cccc(F)c3)S2)cc1 (stereo unspecified)	STAT3 blocker 78, STAT1 blocker 48 (no result: bCat nuc transl)
COc1cc(S(=O)(=O)Nc2cc(C)cc(C)c2)ccc1F	MT stabilizer 12 (no result: bCat nuc transl)
COC(=O)N/N=C/c1c[nH]c2ccccc12	none
O=C(CSc1nc2ccccc2s1)N/N=C/c1cc([N+](=O)[O-])ccc1O	none (no result: STAT3 blocker, STAT3 act, STAT1 blocker, MT stabilizer)
CC1CC(C)CN(Cc2nc(N)nc(Nc3ccc4ccccc4c3)n2)C1 (stereo unspecified)	MT stabilizer 46
C=CCc1cc(Cl)ccc1OCCOCCN(C)C	none
C=CCO/N=C(/C)c1ccc(Oc2cnccn2)cc1	none
C#CCSc1nc(=O)c2cccnc2n1-c1ccc(C)cc1	none (no result: STAT3 blocker, STAT3 act, STAT1 blocker, MT stabilizer)
CCCN1CCC(=NNc2ccc(S(=O)(=O)N3CCOCC3)cc2[N+](=O)[O-])CC1	bCat nuc transl 120, MT stabilizer 14
COc1cccc(NC(=O)COC(=O)c2ccccc2C(=O)N2CCN(c3ccccc3)CC2)c1	none
CN(C(=O)CSc1nc2c(c(=O)[nH]1)CCC2)c1ccccc1	none
COc1ccc(OC)c(NC(=O)NCCc2cccc(Cl)c2)c1	none
CN(NC(=O)c1cccc(Cl)c1)c1nc(-c2ccccc2)nnc1C(F)(F)F	MT stabilizer 40
COc1ccccc1N/C=C/c1onc(C)c1[N+](=O)[O-]	STAT3 blocker 87, STAT1 blocker 76
O=C1c2ccccc2-c2nnc(-c3ccc(O)cc3)cc21	STAT3 blocker 72, STAT1 blocker 48
COc1ccc(/C=N/NC(=O)CN2CCCc3ccccc32)c(OC)c1	none (no result: STAT3 blocker, STAT3 act, STAT1 blocker, MT stabilizer)
Cc1cc(NC(=O)c2ccc(Cl)cc2)c(C)cc1O	none
COc1cc(OC)c(C2=NOC(C(=O)NCc3ccc4c(c3)OCO4)C2)cc1Cl (stereo unspecified)	MT stabilizer 23 (no result: bCat nuc transl)
COC(=O)CSc1nnc(CNS(=O)(=O)c2ccc(Cl)cc2)n1C	none
O=C(/C=C/c1ccc2c(c1)OCO2)NCCSCc1c(Cl)cccc1Cl	none
CCOc1ccc(S(=O)(=O)N(CC(=O)N/N=C/c2ccc(-c3ccc([N+](=O)[O-])cc3)o2)c2ccccc2)cc1	bCat nuc transl 60, MT stabilizer 26
CN(CCn1ccnc1)Cc1cn(Cc2ccccc2)nc1-c1ccc2c(c1)OCO2	none (no result: STAT3 blocker, STAT3 act, STAT1 blocker, MT stabilizer)
CC(=O)c1sc2nsc(SCCN3CCCC3)c2c1N	none (no result: STAT3 blocker, STAT3 act, STAT1 blocker, MT stabilizer)
OCCC1CN(Cc2cnc(-c3ccc(Cl)cc3)nc2)CCN1C1CCCC1 (stereo unspecified)	none (no result: STAT3 blocker, STAT3 act, STAT1 blocker, MT stabilizer)
CCN1C/C(=C/c2cccc([N+](=O)[O-])c2)C(=O)/C(=C/c2cccc([N+](=O)[O-])c2)C1	MT stabilizer 42
N#CC1=C(N)Oc2cc(O)ccc2C1c1cccnc1 (stereo unspecified)	none
CCOc1ccc(-c2ccc(SC)nn2)cc1	STAT3 blocker 110, STAT1 blocker 81
Cn1cccc1/C=N/NC(=O)c1cc(-c2cccs2)nc2ccccc12	MT stabilizer 17
CCCc1cc(C(=O)N/N=C/c2ccc(C)o2)c2ccccc2n1	MT stabilizer 44
COc1ccc(NS(=O)(=O)c2cc(NC(=O)c3cccc(OCc4c(C)noc4C)c3)ccc2OC)cc1	bCat nuc transl 63, MT stabilizer 13
CCCCNC(=O)/C=C/c1ccc(S(=O)(=O)Nc2ccc(OC)cc2)cc1	none
CN(C)c1ccc(/C=N/NC(=O)c2ccccc2Cl)cc1	bCat nuc transl 77, MT stabilizer 21
CCOc1ccccc1OCc1nn2c(COc3ccccc3)nnc2s1	none
COc1cc(NC(=O)COc2ccc(Cl)cc2)ccc1-c1cc2ccccc2oc1=O	MT stabilizer 24
COC(=O)c1ccc(Cl)c(NS(=O)(=O)c2ccc3c(c2)OCCO3)c1	MT stabilizer 39 (no result: bCat nuc transl)
CC1CC2(C)Oc3ccccc3CC2C(C)C1CNCCCN(C)C (stereo unspecified)	bCat nuc transl 57
O=C(O)C/C(=C\c1ccc(Cl)cc1)c1nc2ccccc2o1	none
